Measurements published in ChEMBL document CHEMBL4376884, “Toward a Rational Design of Polyamine-Based Zinc-Chelating Agents for Cancer Therapies” (J Med Chem, 2020).
Activity calls are given as the source filed them. No cut-off for these calls is given here.

Columns and labels:
DNA = assay: Induction of DNA damage in human LN229 cells assessed as gammaH2AX phosphorylation at Ser139 residue at 10 uM incubated for 4 hrs by Flow cytometry analysis; type: cell-based
How it was run: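 Z-138 and LN229 cells treated 4 h with 10 µM compound or 1 µM doxorubicin. Fixed in 3.7% formaldehyde on ice, permeabilized with 0.2% Triton X, stained with rabbit anti-pS139 H2A.X (1:400) and Alexa 555 secondary, then analysed by flow cytometry. Fold γH2AX fluorescence versus untreated; mean ± SD of three experiments.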

MCF7 = assay: Antiproliferative activity against human MCF7 cells assessed as reduction in cell viability at 10 uM incubated for 48 hrs by cell titer-glo assay; type: functional, cell-based
How it was run: (§1)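 Cells plated and treated 24 h later with 10 µM compound for 48 h; viable cells quantified by CellTiter-Glo ATP luminescence. Expressed as percentage of viable cells relative to untreated; mean ± SD of three independent experiments, each in triplicate.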

Homo sapiens = organism: Homo sapiens; assay: Antiproliferative activity against human UPN2 cells assessed as reduction in cell viability at 10 uM incubated for 48 hrs by cell titer-glo assay; type: functional, cell-based; how it was run: as §1
Jurkat [1] = assay: Cell cycle arrest in human Jurkat cells assessed as decrease in cell accumulation at G2 phase at 10 uM incubated for 24 hrs by propidium iodide staining based flow cytometry analysis; type: functional
LN-229 [2] = assay: Cell cycle arrest in human LN229 cells assessed as cell accumulation at S phase at 10 uM incubated for 48 hrs by propidium iodide staining based flow cytometry analysis relative to control; type: functional
LN-229 [3] = assay: Induction of cellular senescence in human LN229 cells assessed as increase in nuclear size at 10 uM incubated for 24 hrs by phase contrast microscopy; type: functional, cell-based
How it was run: (§2)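 LN229 and PC3 cells, 12×10^4 per well in 6-well plates, treated with 10 µM compound for 24 h. Senescence-associated β-gal staining: fixed in 2% formaldehyde/0.2% glutaraldehyde for 10 min at RT, stained with 1 mg/mL X-gal at 37 °C for 24 h without CO2. Blue cells counted in at least 10 fields at 10x and given as percent of total; four independent experiments. Morphology viewed by phase contrast at ×100.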

Granta-519 = assay: Antiproliferative activity against human GRANTA-519 cells assessed as reduction in cell viability incubated for 48 hrs by cell titer-glo assay; type: functional, cell-based; conditions: Granta-519, 48 h
How it was run: (§3)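 Dose-response: cells plated, treated 24 h later for 48 h, then ATP measured by CellTiter-Glo luminescence. IC50 given as mean ± SD from three independent experiments, each in triplicate. Fibroblasts came from individuals. Cells were kept in RPMI or DMEM with 10% heat-inactivated FBS and penicillin/streptomycin at 37 °C, 5% CO2.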

LN-229 [4] = assay: Induction of cell morphological changes in human LN229 cells assessed as cell shrinkage at 10 uM incubated for 24 to 48 hrs by phase contrast microscopy; type: functional, cell-based
How it was run: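 LN229 and PC3 cells exposed to 10 µM compound for the indicated time-points, then imaged live by phase-contrast microscopy for morphology.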

LN-229 [5] = assay: Cell cycle arrest in human LN229 cells assessed as cell accumulation at G1 phase at 10 uM incubated for 48 hrs by propidium iodide staining based flow cytometry analysis relative to control; type: functional
PC-3 [6] = assay: Antiproliferative activity against human PC3 cells assessed as reduction in cell viability at 10 uM incubated for 48 hrs by cell titer-glo assay; type: functional, cell-based; how it was run: as §1
PC-3 [7] = assay: Induction of apoptosis in human PC3 cells assessed as early apoptotic cells at 10 uM incubated for 72 hrs by annexin V-FITC and propidium iodide staining based flow cytometry analysis (reference value: 0.24 %); type: functional
SW-620 = assay: Antiproliferative activity against human SW620 cells assessed as reduction in cell viability at 10 uM incubated for 48 hrs by cell titer-glo assay; type: functional, cell-based; how it was run: as §1
PC-3 [8] = assay: Induction of cellular senescence in human PC3 cells assessed as increase in nuclear size at 10 uM incubated for 24 hrs by phase contrast microscopy; type: functional, cell-based; how it was run: as §2
JeKo-1 = assay: Induction of apoptosis in human JeKo1 cells assessed as increase in caspase-3/7 activation at 10 uM incubated for 48 hrs by luminometric caspase-glo 3/7 assay; type: functional, cell-based
How it was run: (§4)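 Cells in RPMI or DMEM with 10% heat-inactivated FBS and penicillin/streptomycin, 37 °C, 5% CO2, treated with 10 µM compound for 48 h. Caspase-3 and caspase-7 activity read by luminescent Caspase-Glo 3/7 assay, reported as fold induction over untreated cells; mean ± SD of three independent experiments, each in triplicate.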

PC-3 [9] = assay: Antiproliferative activity against human PC3 cells assessed as reduction in cell viability incubated for 48 hrs by cell titer-glo assay; type: functional, cell-based; conditions: PC-3, 48 h; how it was run: as §3
Z-138 = assay: Antiproliferative activity against human Z138 cells assessed as reduction in cell viability incubated for 48 hrs by cell titer-glo assay; type: functional, cell-based; conditions: Z-138, 48 h; how it was run: as §3
Jurkat [10] = assay: Induction of apoptosis in human Jurkat cells assessed as increase in caspase-3/7 activation at 10 uM incubated for 48 hrs by luminometric caspase-glo 3/7 assay; type: functional, cell-based; how it was run: as §4
LN-229 [11] = assay: Induction of mitochondrial membrane potential loss in human LN229 cells at 10 uM measured upto 48 hrs by JC-1 staining based flow cytometry analysis; type: functional, cell-based
How it was run: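 LN229 cells seeded at 5×10^5 cells/mL and adhered overnight, then given medium with 10 µM compound for the indicated time-points. Readout is mean FL3 (aggregate, 590 nm)/FL1 (monomer, 530 nm) fluorescence ratio; mean ± SD of three determinations.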

LN-229 [12] = assay: Induction of apoptosis in human LN229 cells assessed as increase in caspase-3/7 activation at 10 uM incubated for 48 hrs by luminometric caspase-glo 3/7 assay; type: functional, cell-based; how it was run: as §4
Jurkat [13] = assay: Antiproliferative activity against human Jurkat cells assessed as reduction in cell viability at 10 uM incubated for 48 hrs by cell titer-glo assay; type: functional, cell-based; how it was run: as §1
Jurkat [14] = assay: Cell cycle arrest in human Jurkat cells assessed as increase in cell accumulation at G0/G1 phase at 10 uM incubated for 24 hrs by propidium iodide staining based flow cytometry analysis; type: functional
LN-229 [15] = assay: Antiproliferative activity against human LN229 cells assessed as reduction in cell viability at 10 uM incubated for 48 hrs in presence of Fe2+ ion by MTT assay; type: functional, cell-based
How it was run: (§5)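 LN229 and PC3 cells plated, then 24 h later given 10 µM compound with or without 15 µM ZnCl2, CuCl2, FeCl2 or FeCl3 for 48 h. Medium replaced, MTT (12 mM solution) added for 4 h, formazan dissolved in DMSO, absorbance read at 540 nm. Percent viable versus untreated; mean ± SD of three experiments in triplicate.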

Jurkat [16] = assay: Antiproliferative activity against human Jurkat cells assessed as reduction in cell viability incubated for 48 hrs by cell titer-glo assay; type: functional, cell-based; how it was run: as §3
LN-229 [17] = assay: Induction of cellular senescence in human LN229 cells assessed as cells with irregular shape at 10 uM incubated for 24 hrs by phase contrast microscopy; type: functional, cell-based; how it was run: as §2
PC-3 [18] = assay: Cell cycle arrest in human PC3 cells assessed as cell accumulation at G1 phase at 10 uM incubated for 24 hrs by propidium iodide staining based flow cytometry analysis relative to control; type: functional
PC-3 [19] = assay: Antiproliferative activity against human PC3 cells assessed as reduction in cell viability at 10 uM incubated for 48 hrs in presence of Cu2+ ion by MTT assay; type: functional, cell-based; how it was run: as §5
LN-229 [20] = assay: Cell cycle arrest in human LN229 cells assessed as cell accumulation at S phase at 10 uM incubated for 24 hrs by propidium iodide staining based flow cytometry analysis relative to control; type: functional

| SMILES | Activity (DNA) | Activity (MCF7) | Activity (Homo sapiens) | Activity (Jurkat [1]) | Activity (LN-229 [2]) | Activity (LN-229 [3]) | IC50 (Granta-519) | Activity (LN-229 [4]) | Activity (LN-229 [5]) | Activity (PC-3 [6]) | Activity (PC-3 [7]) | Activity (SW-620) | Activity (PC-3 [8]) | Activity (JeKo-1) | IC50 (PC-3 [9]) | IC50 (Z-138) | Activity (Jurkat [10]) | Activity (LN-229 [11]) | Activity (LN-229 [12]) | Activity (Jurkat [13]) | other results |
| --- | --- | --- | --- | --- | --- | --- | --- | --- | --- | --- | --- | --- | --- | --- | --- | --- | --- | --- | --- | --- | --- |
| c1ccc(CNCCN(CCNCc2ccccn2)Cc2ccc3ccccc3c2)nc1 | inactive | Active | Active | Active | 10.8% | Active | 4.34 µM | Active | 74.7% | Active | 14.7% | Active | Active | Active | 11 µM | 3.07 µM | Active | Active | Active | Active | Activity (Jurkat [14]): Active; Activity (LN-229 [15]): Active; IC50 (Jurkat [16]): 3.17 µM; Activity (LN-229 [17]): Active; Activity (PC-3 [18]): 73.7%; Activity (PC-3 [19]): inactive; Activity (LN-229 [20]): 14.8% |
| CN(CCNCc1ccccn1)CCNCc1ccccn1 | inactive | Active | Active | Active | 13.5% | Active | 2.09 µM | Active | 66.1% | Active | 14.27% | Active | Active | Active | 11.2 µM | 4.85 µM | Active | Active | Active | Active | Activity (Jurkat [14]): Active; Activity (LN-229 [15]): Active; IC50 (Jurkat [16]): 1.99 µM; Activity (LN-229 [17]): Active; Activity (PC-3 [18]): 71.1%; Activity (PC-3 [19]): inactive; Activity (LN-229 [20]): 15.6% |
